Source: PubChem
SUMO1-SIM PPI = modulators of SUMO1 protein-protein interactions, primary screen, biochemical, uHTS | inhibition, % at 20 µM | AID 602429, 2012 | Small ubiquitin-related modifier 1 (Homo sapiens), P63165 | SUMO1 binding to a labelled peptide, TR-FRET, 1 h | 360,000 tested, 0.33% active; in the data active = inhibition above about 37%
STEP inh = STEP phosphatase inhibitors, primary screen, biochemical, fluorescence intensity, uHTS. Tyrosine-protein phosphatase non-receptor type 5 (Homo sapiens), P54829. recombinant STEP, OMFP fluorogenic substrate. inhibition, % at 20 µM. 360,000 tested, 0.25% active;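 active = inhibition at 20 µM, scaled per plate between control wells, above about 37%, limit read from the data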
Target sequence (P54829 whole entry, looked up): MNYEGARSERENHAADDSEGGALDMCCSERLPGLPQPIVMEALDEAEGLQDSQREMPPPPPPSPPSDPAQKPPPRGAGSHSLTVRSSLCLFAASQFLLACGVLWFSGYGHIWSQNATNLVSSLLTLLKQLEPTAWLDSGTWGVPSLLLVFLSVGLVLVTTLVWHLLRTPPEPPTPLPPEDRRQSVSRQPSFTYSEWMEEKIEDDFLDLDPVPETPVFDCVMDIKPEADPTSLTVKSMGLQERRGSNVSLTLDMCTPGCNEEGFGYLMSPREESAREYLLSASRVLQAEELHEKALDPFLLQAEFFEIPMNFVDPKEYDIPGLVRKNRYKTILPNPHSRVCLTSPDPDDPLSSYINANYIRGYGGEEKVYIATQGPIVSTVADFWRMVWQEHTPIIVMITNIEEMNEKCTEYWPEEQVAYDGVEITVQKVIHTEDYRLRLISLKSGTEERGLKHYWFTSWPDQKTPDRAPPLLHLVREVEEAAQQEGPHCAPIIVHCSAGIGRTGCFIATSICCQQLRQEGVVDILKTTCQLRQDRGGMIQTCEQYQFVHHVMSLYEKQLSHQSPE
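System: STEP phosphatase, cell-free reaction; Buffer or medium: Bis-Tris pH 6.0 buffer with DTT, detergent; Incubation: 20 min at room temperature, dark; Measured by: fluorescence, 480/540 nm.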
LMPTP inh = LMPTP phosphatase inhibitors, primary screen, biochemical, fluorescence intensity, uHTS; Low molecular weight phosphotyrosine protein phosphatase (Homo sapiens), P24666; recombinant LMPTP-A, OMFP fluorogenic substrate; inhibition, % at 20 µM; 360,000 tested, 0.22% active;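 active = compounds that cut the enzyme signal by at least half of the control window in the single-dose screen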
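Buffer or medium: Bis-Tris pH 6.0, DTT, detergent; Assay system: LMPTP-A enzyme; Quantity: 0.625 nM enzyme; Detection: endpoint fluorescence intensity; Times: 50 min dark incubation at room temperature; Controls: substrate-only low control, DMSO enzyme-plus-substrate high control; Doses: single 20 µM dose; Read-out: percent inhibition versus substrate-only and uninhibited controls; Reagent: 400 µM OMFP.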
Scp1 inh = Scp-1 phosphatase inhibitors, primary screen, biochemical, colorimetric, uHTS | Carboxy-terminal domain RNA polymerase II polypeptide A small phosphatase 1 (Homo … | Recombinant Scp1, phosphopeptide, malachite green phosphate absorbance | inhibition, % at 20 µM | 340,000 tested, 0.88% active;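 active = inhibition above about 50% at 20 µM, limit read from the data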
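Material: truncated SCP-1 phosphatase (76-261aa) / Buffer or medium: 50 mM Tris acetate pH 5.5, 0.005% Tween-20, 10 mM MgCl2 / Compound dosing: one concentration, 20 µM, with 1.0% DMSO / Incubation: 45 min room-temperature reaction, 5 min colour, 30 min stabiliser / Detection: colorimetric free-phosphate detection, absorbance 630 nm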
Rpn11 inh = Rpn11 (PSMD14) deubiquitinase inhibitors, primary screen, biochemical, fluorescence polarization, uHTS. 360,000 tested, 0.59% active. inhibition, % at 20 µM. 26S proteasome non-ATPase regulatory subunit 14 (Homo sapiens), O00487. AID 588493, 2011. human 26S proteasome, Ub4-pepOG fluorescence polarization; 20S core pre-blocked with epoxomicin;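 active = inhibition at 20 µM, scaled to each plate's controls, above about 33%, limit read from the data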
DNMT1 inh = human DNMT1 methyltransferase inhibitors, primary screen, biochemical, molecular beacon, fluorescence, HinP1I cleavage, uHTS | AID 588458, 2011 | inhibition (reported as % activation of signal), % at 10 µM | 360,000 tested, 0.83% active; in the data active = inhibition above about 50%
A number is an active result. Most compounds without a hit are left out; they make up all but 2.3% or so of the library.

`COc1ccc2ncccc2c1Cc1c(OC)ccc2ncccc12` gave SUMO1-SIM PPI inactive, STEP inh inactive, LMPTP inh 56, Scp1 inh inactive, Rpn11 inh inactive and DNMT1 inh inactive.
`Cn1cc(Br)c(NC(=O)/C=C/C(=O)O)n1` gave SUMO1-SIM PPI inactive, STEP inh inactive, LMPTP inh inactive, Scp1 inh inactive, Rpn11 inh inactive and DNMT1 inh inactive.
Screening CCN1CCN(C2=CC3=CC(=C(C#N)C#N)CCC3CC2)CC1 (configuration not stated) returned SUMO1-SIM PPI inactive, STEP inh inactive, LMPTP inh inactive, Scp1 inh inactive and DNMT1 inh active.
Screening CCC(=O)N1CCc2cc(S(=O)(=O)N3CCN(c4ccccc4)CC3)ccc21 returned SUMO1-SIM PPI inactive, STEP inh inactive, LMPTP inh inactive, Scp1 inh inactive, Rpn11 inh inactive and DNMT1 inh inactive.
`COc1cccc(NC(=O)CN(C)C(=O)c2cc3c(s2)CCC3)c1` gave Scp1 inh 60.
For CC(C)CCOc1ncnc2c1sc1nc3c(cc12)CSC(C)(C)C3 the results were SUMO1-SIM PPI 44.2, STEP inh inactive, LMPTP inh inactive, Scp1 inh inactive, Rpn11 inh inactive and DNMT1 inh inactive.
For Cc1cc(N2CCN(C(=O)Oc3ccc([N+](=O)[O-])cc3)CC2)c2ccccc2n1 the results were SUMO1-SIM PPI inactive and LMPTP inh 50.5.
`O=C(Cn1nnc(-c2cccs2)n1)Nc1ccccc1C(F)(F)F` gave SUMO1-SIM PPI inactive, STEP inh inactive, LMPTP inh inactive, Scp1 inh inactive, Rpn11 inh inactive and DNMT1 inh inactive.
Cc1ccc(S(=O)(=O)N2CCCC2C(=O)OCc2ccccc2)cc1 (configuration not stated) was read as SUMO1-SIM PPI inactive, STEP inh inactive, LMPTP inh inactive, Scp1 inh inactive, Rpn11 inh inactive and DNMT1 inh inactive.
Screening N#Cc1cc2ccc(N3CCOCC3)cc2cc1C#N returned SUMO1-SIM PPI 44.0, STEP inh inactive, LMPTP inh inactive, Scp1 inh inactive, Rpn11 inh inactive and DNMT1 inh inactive.
For COC(=O)c1cccc(-n2sc3ccccc3c2=O)c1 the results were SUMO1-SIM PPI inactive, STEP inh inactive, LMPTP inh inactive, Scp1 inh 94.8, Rpn11 inh inactive and DNMT1 inh inactive.
`Cc1ccc(NC(=O)c2ccc([N+](=O)[O-])s2)cc1S(=O)(=O)N1CCOCC1` gave SUMO1-SIM PPI inactive, STEP inh inactive, LMPTP inh inactive, Scp1 inh inactive, Rpn11 inh inactive and DNMT1 inh inactive.
For C#CCOCCOCCOCCNc1nc(N2CCN(C(=O)CCCCCCCCCCNC(=O)[C@@H](CCSC)n3cc(CCO)nn3)CC2)nc(N2CCN(C(=O)CCCCCCCCCCNC(=O)[C@H]([C@@H](C)CC)n3cc(CCCCN=C(N)N)nn3)CC2)n1 the results were SUMO1-SIM PPI 90, STEP inh inactive, LMPTP inh inactive, Scp1 inh inactive, Rpn11 inh 87 and DNMT1 inh inactive.
Screening O=C(O)CCC(=O)Nc1cc(C(F)(F)F)cc(C(F)(F)F)c1 returned SUMO1-SIM PPI 44, STEP inh inactive, LMPTP inh inactive, Scp1 inh inactive, Rpn11 inh inactive and DNMT1 inh inactive.
